Tests used:
[1] = molecular target: Voltage-gated inwardly rectifying potassium channel KCNH2 (Homo sapiens, UniProt Q12809, Y667A); assay: Activation of human ERG1 Y667A mutant expressed in Xenopus laevis oocytes assessed as shifting of voltage dependence of inactivation towards positive potentials at 3 uM by two electrode voltage clamp technique; type: cell-based; conditions: oocyte
Outline: (§1)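 hERG1 (WT or point mutant) cRNA injected into Xenopus oocytes; two-electrode voltage clamp 1-5 days later. Bath: 96 mM NaCl, 2 mM KCl, 1 mM CaCl2, 2 mM MgCl2, 5 mM Hepes, pH 7.6. Holding potential -90 mV. Protocols repeated 10-15 min after adding compound to the bath, diluted from a 10 mM DMSO stock; one concentration per oocyte.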

[2] = molecular target: T1, Voltage-gated inwardly rectifying potassium channel KCNH2 (Homo sapiens, UniProt Q12809, V659A); assay: (§2) Activation of human ERG1 V659A mutant expressed in Xenopus laevis oocytes assessed as slowing of tail current deactivation at 3 uM by two electrode voltage clamp technique; type: cell-based; conditions: oocyte; outline: as §1
[3] = molecular target: T2, Voltage-gated inwardly rectifying potassium channel KCNH2 (Homo sapiens, UniProt Q12809); assay: Activation of human ERG1 isoform 1 expressed in Xenopus laevis oocytes assessed as shifting of voltage dependence of inactivation towards positive potentials by two electrode voltage clamp technique; type: cell-based, Oocyte; outline: as §1
[4] = molecular target: T3, Voltage-gated inwardly rectifying potassium channel KCNH2 (Homo sapiens, UniProt Q12809, N658A); assay: (§3) Activation of human ERG1 N658A mutant expressed in Xenopus laevis oocytes assessed as slowing of tail current deactivation at 3 uM by two electrode voltage clamp technique; type: cell-based; conditions: oocyte; outline: as §1
[5] = molecular target: T2, Voltage-gated inwardly rectifying potassium channel KCNH2; assay: Activation of human ERG1 isoform 1 expressed in Xenopus laevis oocytes assessed as shifting of voltage dependence of inactivation towards positive potentials at 3 uM by two electrode voltage clamp technique; type: cell-based; conditions: oocyte; outline: as §1
[6] = molecular target: Voltage-gated inwardly rectifying potassium channel KCNH2 (Homo sapiens, UniProt Q12809, G628C/S631C); assay: Effect on human ERG1 G628C/S631C mutant expressed in Xenopus laevis oocytes at 3 uM by two electrode voltage clamp technique; type: cell-based; conditions: oocyte
[7] = molecular target: T2, Voltage-gated inwardly rectifying potassium channel KCNH2; assay: Activation of human ERG1 isoform 1 expressed in Xenopus laevis oocytes assessed as enhancement of current magnitude by two electrode voltage clamp technique; type: cell-based; conditions: oocyte
[8] = molecular target: T2, Voltage-gated inwardly rectifying potassium channel KCNH2; assay: Activation of human ERG1 isoform 1 expressed in Xenopus laevis oocytes assessed as shifting of voltage dependence of inactivation towards positive potentials at 30 uM by two electrode voltage clamp technique; type: cell-based; conditions: oocyte; outline: as §1
[9] = molecular target: T2, Voltage-gated inwardly rectifying potassium channel KCNH2; assay: Activation of human ERG1 isoform 1 expressed in Xenopus laevis oocytes assessed as increase in peak tail current magnitude by two electrode voltage clamp technique; type: cell-based, Oocyte
[10] = molecular target: Voltage-gated inwardly rectifying potassium channel KCNH2 (Homo sapiens, UniProt Q12809, Y652A); assay: Activation of human ERG1 Y652A mutant expressed in Xenopus laevis oocytes assessed as slowing of tail current deactivation at 3 uM by two electrode voltage clamp technique; type: cell-based; conditions: oocyte; outline: as §1
[11] = molecular target: T4, Voltage-gated inwardly rectifying potassium channel KCNH2 (Homo sapiens, UniProt Q12809, L666A); assay: Activation of human ERG1 L666A mutant expressed in Xenopus laevis oocytes assessed as shifting of voltage dependence of inactivation towards positive potentials at 3 uM by two electrode voltage clamp technique; type: cell-based; conditions: oocyte; outline: as §1
[12] = molecular target: T2, Voltage-gated inwardly rectifying potassium channel KCNH2; assay: Binding affinity to human ERG1 expressed in Xenopus laevis oocytes assessed as half-saturation concentration; type: cell-based, Oocyte; conditions: read-out: Activity
[13] = molecular target: Voltage-gated inwardly rectifying potassium channel KCNH2 (Homo sapiens, UniProt Q12809, I662A); assay: Activation of human ERG1 I662A mutant expressed in Xenopus laevis oocytes assessed as shifting of voltage dependence of inactivation towards positive potentials at 3 uM by two electrode voltage clamp technique; type: cell-based; conditions: oocyte; outline: as §1
[14] = molecular target: T1, Voltage-gated inwardly rectifying potassium channel KCNH2; assay: as §2; type: cell-based; conditions: oocyte; outline: as §1; remark: listed apart in the source
[15] = molecular target: T5, Voltage-gated inwardly rectifying potassium channel KCNH2 (Homo sapiens, UniProt Q12809, L553A); assay: (§4) Activation of human ERG1 L553A mutant expressed in Xenopus laevis oocytes assessed as slowing of tail current deactivation at 3 uM by two electrode voltage clamp technique; type: cell-based; conditions: oocyte; outline: as §1
[16] = molecular target: T6, Voltage-gated inwardly rectifying potassium channel KCNH2 (Homo sapiens, UniProt Q12809, F557L); assay: Activation of human ERG1 F557L mutant expressed in Xenopus laevis oocytes assessed as shifting of voltage dependence of inactivation towards positive potentials at 30 uM by two electrode voltage clamp technique; type: cell-based; conditions: oocyte; outline: as §1
[17] = molecular target: Voltage-gated inwardly rectifying potassium channel KCNH2 (Homo sapiens, UniProt Q12809, V549A); assay: Activation of human ERG1 V549A mutant expressed in Xenopus laevis oocytes assessed as shifting of voltage dependence of inactivation towards positive potentials at 3 uM by two electrode voltage clamp technique; type: cell-based; conditions: oocyte; outline: as §1
[18] = molecular target: Voltage-gated inwardly rectifying potassium channel KCNH2 (Homo sapiens, UniProt Q12809, L550A); assay: Activation of human ERG1 L550A mutant expressed in Xenopus laevis oocytes assessed as shifting of voltage dependence of inactivation towards positive potentials at 3 uM by two electrode voltage clamp technique; type: cell-based; conditions: oocyte; outline: as §1
[19] = molecular target: T4, Voltage-gated inwardly rectifying potassium channel KCNH2; assay: Inhibition of human ERG1 L666A mutant expressed in Xenopus laevis oocytes assessed as decrease in current amplitude by two electrode voltage clamp technique; type: cell-based; conditions: oocyte; outline: as §1
[20] = molecular target: T2, Voltage-gated inwardly rectifying potassium channel KCNH2; assay: Activation of human ERG1 isoform 1 expressed in Xenopus laevis oocytes assessed as shifting of voltage dependence of inactivation towards positive potentials at 1 uM by two electrode voltage clamp technique; type: cell-based; conditions: oocyte; outline: as §1
[21] = molecular target: T2, Voltage-gated inwardly rectifying potassium channel KCNH2; assay: Activation of human ERG1 isoform 1 expressed in Xenopus laevis oocytes assessed as shifting of voltage dependence of inactivation towards positive potentials at 10 uM by two electrode voltage clamp technique; type: cell-based; conditions: oocyte; outline: as §1
[22] = molecular target: T5, Voltage-gated inwardly rectifying potassium channel KCNH2; assay: as §4; type: cell-based; conditions: oocyte; outline: as §1; remark: listed apart in the source
[23] = molecular target: T6, Voltage-gated inwardly rectifying potassium channel KCNH2; assay: (§5) Activation of human ERG1 F557L mutant expressed in Xenopus laevis oocytes assessed as slowing of tail current deactivation at 3 uM by two electrode voltage clamp technique; type: cell-based; conditions: oocyte; outline: as §1
[24] = molecular target: T3, Voltage-gated inwardly rectifying potassium channel KCNH2; assay: as §3; type: cell-based; conditions: oocyte; outline: as §1; remark: listed apart in the source
[25] = molecular target: T6, Voltage-gated inwardly rectifying potassium channel KCNH2; assay: as §5; type: cell-based; conditions: oocyte; outline: as §1; remark: listed apart in the source
[26] = molecular target: T4, Voltage-gated inwardly rectifying potassium channel KCNH2; assay: Activation of human ERG1 L666A mutant expressed in Xenopus laevis oocytes assessed as shifting of voltage dependence of inactivation towards positive potentials at 30 uM by two electrode voltage clamp technique; type: cell-based; conditions: oocyte; outline: as §1
[27] = molecular target: T2, Voltage-gated inwardly rectifying potassium channel KCNH2; assay: Activation of human ERG1 expressed in CHO cells assessed as enhancement of current magnitude at 10 uM by two electrode voltage clamp technique; type: cell-based
[28] = molecular target: T2, Voltage-gated inwardly rectifying potassium channel KCNH2; assay: Activation of human ERG1 isoform 1 expressed in Xenopus laevis oocytes assessed as slowing of tail current deactivation by two electrode voltage clamp technique; type: cell-based; conditions: oocyte; outline: as §1

With `COc1ccc2nccc(C(=O)CC[C@@H]3CCN(CC#Cc4cc(F)cc(F)c4F)C[C@@H]3C(=O)O)c2c1` the Activity [1] was “Active”, the Activity [2] was “Not Active” and the EC50 [3] was 8 µM. For the same molecule, the Activity [4] was “Not Active”, the Activity [5] was 17.2 mV and the Activity [6] was “Not Active”. For the same molecule, the Activity [7] was “Active”, the Activity [8] was 36.9 mV and the EC50 [9] was 15 µM. For the same molecule, the Activity [10] was “Active”, the Activity [11] was “Active” and the Kd [12] was 9.4 µM. For the same molecule, the Activity [13] was “Active”, the Activity [14] was “Not Active” and the Activity [15] was “Not Active”. For the same molecule, the Activity [16] was less than 10 mV, the Activity [17] was “Active” and the Activity [18] was “Active”. The Activity [19] was “Active”, the Activity [20] was 10.2 mV and the Activity [21] was 28 mV. The Activity [22] was “Not Active”, the Activity [23] was “Not Active” and the Activity [24] was “Not Active”. For the same molecule, the Activity [25] was “Not Active”, the Activity [26] was less than 10 mV and the Activity [27] was 15%. The Activity [28] was “Active”.

Source: ChEMBL document CHEMBL1147066, “Structural basis of action for a human ether-a-go-go-related gene 1 potassium channel activator” (Proc Natl Acad Sci U S A, 2007)
